{"source": "paper PMC7217742", "about": "(Addiction biology, 2019)", "key": {"[1]": {"tested_on": "male Sprague-Dawley rats", "experiment": "Locomotor activity", "assay_type": "in vivo, rat", "settings": "i.v., lowest dose with increase, during microdialysis", "in_short": "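Ambulation and stereotypy were counted by photobeam breaks in the same rats during nucleus accumbens microdialysis. The rats received two sequential i.v. injections 60 min apart, the second threefold higher (0.1/0.3 or 1.0/3.0 mg/kg), or saline (1 ml/kg), and were monitored through the 120-min post-injection period.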"}, "[2]": {"tested_on": "extracellular 5-HT in the nucleus accumbens", "experiment": "In vivo microdialysis, 5-HT", "set-up": "species or system rat", "settings": "i.v.", "in_short": "(§1)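 Male Sprague-Dawley rats (300–400 g) were anesthetized with ketamine/xylazine (75/5 mg/kg i.p.) and fitted with a jugular catheter and a guide cannula aimed at the nucleus accumbens. After three stable baseline samples, they received two i.v. doses 60 min apart, the second threefold higher (0.1 then 0.3, or 1.0 then 3.0 mg/kg); controls received saline (1 ml/kg). Dialysate was collected every 20 min for 120 min. Probe placement was verified histologically. Data were expressed as % baseline and analysed by two-way ANOVA with Bonferroni tests.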"}, "[3]": {"tested_on": "male Sprague-Dawley rats", "experiment": "Telemetric assessment of blood pressure", "assay_type": "in vivo, rat", "settings": "s.c.; for ED50 blood pressure: mean over 3-h session, halfway point 109.5 mm Hg, 95% CI given in text"}, "[4]": {"target": "NET (Rattus norvegicus, UniProt Q63380)", "sequence (Q63380 1-617)": "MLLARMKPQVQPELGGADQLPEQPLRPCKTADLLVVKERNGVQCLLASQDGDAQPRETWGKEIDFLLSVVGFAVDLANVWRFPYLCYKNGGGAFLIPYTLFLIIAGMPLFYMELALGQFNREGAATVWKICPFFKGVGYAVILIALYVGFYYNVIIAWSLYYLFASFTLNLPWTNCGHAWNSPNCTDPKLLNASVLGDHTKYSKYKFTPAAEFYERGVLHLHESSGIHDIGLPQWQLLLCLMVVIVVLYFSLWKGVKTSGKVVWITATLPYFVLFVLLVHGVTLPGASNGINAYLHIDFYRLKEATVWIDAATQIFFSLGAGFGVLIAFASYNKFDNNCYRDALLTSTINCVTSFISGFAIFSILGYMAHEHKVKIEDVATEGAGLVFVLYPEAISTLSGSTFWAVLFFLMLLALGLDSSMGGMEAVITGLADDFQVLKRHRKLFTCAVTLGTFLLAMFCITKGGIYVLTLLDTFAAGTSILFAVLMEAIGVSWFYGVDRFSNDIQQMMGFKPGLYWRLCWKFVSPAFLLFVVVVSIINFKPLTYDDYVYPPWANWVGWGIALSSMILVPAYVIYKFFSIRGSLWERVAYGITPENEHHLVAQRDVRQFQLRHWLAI", "experiment": "Inhibition of [3H]norepinephrine uptake in rat brain synaptosomes", "assay_type": "biochemical"}, "[5]": {"target": "DAT (Rattus norvegicus, UniProt P23977)", "sequence (P23977 whole entry)": "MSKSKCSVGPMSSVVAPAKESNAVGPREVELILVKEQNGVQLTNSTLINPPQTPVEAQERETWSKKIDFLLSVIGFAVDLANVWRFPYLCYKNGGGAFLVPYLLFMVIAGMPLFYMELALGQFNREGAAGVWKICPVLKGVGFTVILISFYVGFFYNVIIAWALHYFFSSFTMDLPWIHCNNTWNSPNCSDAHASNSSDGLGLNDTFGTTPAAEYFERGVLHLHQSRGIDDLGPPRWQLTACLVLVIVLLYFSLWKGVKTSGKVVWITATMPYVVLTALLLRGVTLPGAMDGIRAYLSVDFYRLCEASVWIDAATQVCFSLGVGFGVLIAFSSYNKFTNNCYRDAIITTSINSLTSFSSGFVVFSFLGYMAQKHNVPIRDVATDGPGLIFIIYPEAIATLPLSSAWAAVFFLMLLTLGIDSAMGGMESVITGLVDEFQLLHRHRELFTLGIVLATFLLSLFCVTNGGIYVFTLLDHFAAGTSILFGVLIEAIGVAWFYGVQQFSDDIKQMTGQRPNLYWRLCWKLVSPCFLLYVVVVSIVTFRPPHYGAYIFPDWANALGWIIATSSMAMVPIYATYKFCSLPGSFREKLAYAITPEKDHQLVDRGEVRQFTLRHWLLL", "experiment": "Inhibition of [3H]dopamine uptake in rat brain synaptosomes", "assay_type": "biochemical"}, "[6]": {"tested_on": "male Sprague-Dawley rats", "experiment": "Intravenous self-administration", "assay_type": "in vivo, rat", "settings": "for acquisition of self-administration (rats showing clear evidence): FR1, 10 days, 2-h sessions; for i.v. dose supporting peak responding: dose-effect testing after training on the same enantiomer, discussion; for dose of peak (highest) responding in dose-effect testing: i.v., after acquisition, results section; for active nose-poke responding over 10 days of extinction: saline substituted for drug", "in_short": "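Rats on a reverse light cycle were catheterized in the jugular vein under ketamine/xylazine (80/9.6 mg/kg i.p.) and recovered for at least 7 days. Active nose-pokes (side counterbalanced) were reinforced on FR1 with an i.v. infusion, each followed by a 20-s timeout, in 2-h sessions. Acquisition ran at least 10 days at 0.03 or 0.3 mg/kg/inj. Three further doses were then given in non-systematic order, 3 days each, averaging days 2–3. Saline substitution for 10 days followed. Analysis used a linear mixed-effects model.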"}, "[7]": {"tested_on": "male Sprague-Dawley rats", "experiment": "Telemetric assessment of body temperature", "assay_type": "in vivo, rat", "settings": "s.c., telemetry, data not shown", "in_short": "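In telemetry-implanted rats adapted to the chambers and to s.c. injection, body temperature was sampled for 10 s each minute for 3 h and averaged across the session. Doses were 0.3–3.0 mg/kg or 3.0–30 mg/kg s.c., in non-systematic order, at most twice weekly. One-way ANOVA with Dunnett's test compared each dose with control.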"}, "[8]": {"tested_on": "extracellular dopamine in the nucleus accumbens", "experiment": "In vivo microdialysis, dopamine", "set-up": "species or system rat", "settings": "for dose producing a significant increase in extracellular dopamine: i.v., nucleus accumbens microdialysis, vs saline", "in_short": "as §1"}, "[9]": {"tested_on": "NET", "settings": "range given for DAT and NET together; cited from earlier work"}, "[10]": {"tested_on": "rats", "settings": "progressive ratio schedule, rats trained with racemic MDPV; cited from earlier work"}, "[11]": {"tested_on": "DAT", "settings": "range given for DAT and NET together; cited from earlier work"}, "[12]": {"tested_on": "mice trained to discriminate cocaine from saline", "settings": "cited from earlier work"}, "[13]": {"settings": "uptake inhibition, rat brain synaptosomes"}}, "data": [{"smiles": "CCCC(C(=O)c1ccccc1)N1CCCC1", "note": "(stereo not drawn) [R,S-α-PVP, α-pyrrolidinovalerophenone]", "values": [{"measurement": "dose increasing overall activity and stereotypy", "setting": "[1]", "value": 0.3, "unit": "mg/kg"}, {"measurement": "change in extracellular levels of 5-HT", "setting": "[2]", "value": "no changes"}]}, {"smiles": "CCC[C@H](C(=O)c1ccccc1)N1CCCC1", "note": "[R-α-PVP]", "values": [{"measurement": "fold difference in potency between enantiomers from calculated ED50 values", "setting": "[3]; blood pressure and heart rate, R- vs S-α-PVP", "value": "20 – 40 fold"}, {"measurement": "times less potent than racemic α-PVP on blood pressure", "setting": "[3]; from significant doses", "value": "approximately 10 times"}, {"measurement": "ED50 blood pressure", "setting": "[3]", "value": 5.85, "unit": "mg/kg"}, {"measurement": "times less potent than S-α-PVP at NET", "setting": "[4]", "value": 20, "unit": "times"}, {"measurement": "times less potent than S-α-PVP at DAT", "setting": "[5]; [13]", "value": 40, "unit": "times"}, {"measurement": "dose increasing overall activity and stereotypy", "setting": "[1]", "value": 3, "unit": "mg/kg"}, {"measurement": "acquisition of self-administration (rats showing clear evidence)", "setting": "[6]; 0.03 mg/kg/injection i.v.", "value": "did not show evidence of acquisition"}, {"measurement": "acquisition of self-administration (rats showing clear evidence)", "setting": "[6]; 0.3 mg/kg/injection i.v.", "value": "Six of the 8"}, {"measurement": "times less potent than S-α-PVP (self-administration dose-effect determinations)", "setting": "[6]; abstract", "value": "at least 30 times"}, {"measurement": "i.v. dose supporting peak responding", "setting": "[6]", "value": 0.3, "unit": "mg/kg/inj"}, {"measurement": "dose of peak (highest) responding in dose-effect testing", "setting": "[6]", "value": 0.3, "unit": "mg/kg/injection"}, {"measurement": "fold less potent than racemic α-PVP (self-administration dose-effect function)", "setting": "[6]; rightward shift of inverted U-shaped function", "value": "around 30 fold"}, {"measurement": "active nose-poke responding over 10 days of extinction", "setting": "[6]", "value": "did not decrease significantly over days of extinction"}, {"measurement": "dose with significant increase in body temperature", "setting": "[7]", "value": 10, "unit": "mg/kg"}, {"measurement": "size of dopamine increase relative to 0.3 mg/kg S-α-PVP", "setting": "[8]; 3 mg/kg i.v., nucleus accumbens", "value": "less than half"}, {"measurement": "dose producing a significant increase in extracellular dopamine", "setting": "[8]", "value": 3, "unit": "mg/kg"}]}, {"smiles": "CCC[C@@H](C(=O)c1ccc2c(c1)OCO2)N1CCCC1", "note": "[S-MDPV]", "values": [{"measurement": "times more potent than R-MDPV in blocking uptake at NET", "setting": "[9]", "value": "50–100 times"}, {"measurement": "times more potent than the R-isomer in self-administration", "setting": "[10]", "value": "about 50 times"}, {"measurement": "times more potent than R-MDPV in blocking uptake at DAT", "setting": "[11]", "value": "50–100 times"}, {"measurement": "times more potent than the R-isomer in substituting for cocaine", "setting": "[12]", "value": "about 100 times"}]}, {"smiles": "CCC[C@@H](C(=O)c1ccccc1)N1CCCC1", "note": "[S-α-PVP]", "values": [{"measurement": "times more potent than racemic on blood pressure (ED50)", "setting": "[3]", "value": "approximately 2 times"}, {"measurement": "ED50 blood pressure", "setting": "[3]", "value": 0.29, "unit": "mg/kg"}, {"measurement": "times more potent than the racemate at NET", "setting": "[4]", "value": "about 2 times"}, {"measurement": "times more potent than cocaine in blocking uptake at DAT", "setting": "[5]; discussion", "value": "about 30 times"}, {"measurement": "times more potent than the racemate at DAT", "setting": "[5]; [13]", "value": "about 2 times"}, {"measurement": "dose increasing overall activity and stereotypy", "setting": "[1]", "value": 0.1, "unit": "mg/kg"}, {"measurement": "acquisition of self-administration (rats showing clear evidence)", "setting": "[6]; 0.03 mg/kg/injection i.v.", "value": "All 10"}, {"measurement": "i.v. dose supporting peak responding", "setting": "[6]", "value": "≤ 0.003", "unit": "mg/kg/inj"}, {"measurement": "dose of peak (highest) responding in dose-effect testing", "setting": "[6]", "value": 0.003, "unit": "mg/kg/injection"}, {"measurement": "active nose-poke responding over 10 days of extinction", "setting": "[6]", "value": "decreased over the 10 days of extinction"}, {"measurement": "dose with significant increase in body temperature", "setting": "[7]", "value": 0.3, "unit": "mg/kg"}, {"measurement": "dose producing a significant increase in extracellular dopamine", "setting": "[8]", "value": 0.1, "unit": "mg/kg"}]}]}
